The results in this text go back to ChEMBL document CHEMBL1154566, “Quadranosides I-V, new triterpene glucosides from the seeds of Combretum quadrangulare” (2000).

Type in all cases: functional
The test system of assay [1] is Hepatocyte. Put plainly: Hepatoprotective activity against mouse hepatocytes assessed as inhibition of D-galactosamine/TNFalpha-induced cell death at 50 uM after 18 hrs by MTT assay. Put shortly: (§1)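 Primary cultured mouse hepatocytes in Williams' E medium with 10% calf serum, penicillin G, streptomycin, 100 µM dexamethasone and 50 ng/mL insulin, seeded at 10^5 cells/well and preincubated 2 h. The medium was then replaced with fresh medium holding 0.5 mM D-GalN plus test sample.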
For orientation: Tetrazolium assays rely on reduction of a dye to a coloured formazan, in cell work by metabolically active cells.

Assay [2] has as its system Hepatocyte. Put plainly: Hepatoprotective activity against mouse hepatocytes assessed as inhibition of D-galactosamine/TNFalpha-induced cell death at 100 uM after 18 hrs by MTT assay. An outline of the steps: as §1
Assay [3] relates to Hepatocyte. Put plainly: Hepatoprotective activity against mouse hepatocytes assessed as inhibition of D-galactosamine/TNFalpha-induced cell death at 200 uM after 18 hrs by MTT assay. An outline of the steps: as §1
Assay [4] deals with Hepatocyte. Put plainly: Hepatoprotective activity against mouse hepatocytes assessed as inhibition of D-galactosamine/TNFalpha-induced cell death at 25 uM after 18 hrs by MTT assay. An outline of the steps:
as §1

Active and inactive are the calls of the source. No cut-off for these calls is given here.

Take `CC1=C(C)[C@H]2C3=CC[C@@H]4[C@@]5(C)C[C@@H](O)[C@H](O)[C@@](C)(CO)[C@@H]5CC[C@@]4(C)[C@]3(C)CC[C@@]2(C(=O)O[C@@H]2O[C@H](CO)[C@@H](O)[C@H](O)[C@H]2O)CC1`: in the assay on Hepatocyte [1], the inhibition (commonly how much of the control response was suppressed) at 50 µM amounted to 8.3%. Besides, the inhibition at 100 µM in the assay with Hepatocyte [2] came out at 25%. Moreover, in the assay on Hepatocyte [3], the inhibition at 200 µM is 15%.
Consider `C[C@H]1[C@H](C)CC[C@]2(C(=O)O[C@@H]3O[C@H](CO)[C@@H](O)[C@H](O)[C@H]3O)CC[C@]3(C)C(=CC[C@@H]4[C@@]5(C)C[C@@H](O)[C@H](O)[C@@](C)(CO)[C@@H]5CC[C@]43C)[C@H]12`, for which the result with Hepatocyte [1], in the assay on Hepatocyte [2], in the assay on Hepatocyte [4] and in the assay on Hepatocyte [3] was inactive.
Take `Oc1cc(O)c2c(c1)O[C@H](c1ccc(O)c(O)c1)[C@H](O)C2` [(-)-EPICATECHIN]: the inhibition at 50 µM in the assay on Hepatocyte [1] is 38%. The inhibition at 100 µM in the assay with Hepatocyte [2] came out at 58.1%. Besides, the inhibition at 200 µM with Hepatocyte [3] is 98.9%.
For the molecule `CC1(C)CC[C@]2(C(=O)O)CC[C@]3(C)C(=CC[C@@H]4[C@@]5(C)C[C@@H](O)[C@H](O)[C@@](C)(CO)[C@@H]5CC[C@]43C)[C@@H]2[C@@H]1O` [ARJUNGENIN], the inhibition at 50 µM with Hepatocyte [1] is 31.8%. For the same molecule, the inhibition at 100 µM in the assay on Hepatocyte [2] turned out to be 37%. Besides, the inhibition at 200 µM in the assay with Hepatocyte [3] worked out at 46.2%.
The matching figures for `CC1(C)CC[C@]2(C(=O)O[C@@H]3O[C@H](CO)[C@@H](O)[C@H](O)[C@H]3O)CC[C@]3(C)C(=CC[C@@H]4[C@@]5(C)C[C@@H](O)[C@H](O)[C@@](C)(CO)[C@@H]5CC[C@]43C)[C@@H]2[C@@H]1O` [ARJUNGLUCOSIDE I]: 10.1%, 31.5% and 32.7%.
The like results for `Oc1cc(O)c2c(c1)O[C@H](c1cc(O)c(O)c(O)c1)[C@@H](O)C2` [GALLOCATECHIN] were, in that order, 19.7%, 30.3% and 33.5%.
`C[C@@]1(CO)CC[C@]2(C(=O)O[C@@H]3O[C@H](CO)[C@@H](O)[C@H](O)[C@H]3O)CC[C@]3(C)C(=CC[C@@H]4[C@@]5(C)C[C@@H](O)[C@H](O)[C@@](C)(CO)[C@@H]5CC[C@]43C)[C@@H]2C1` [QUADRANOSIDE III]: the inhibition at 50 µM in the assay with Hepatocyte [1] came out at 8%. In the assay on Hepatocyte [2], the inhibition at 100 µM was found to be 17.8%. The inhibition at 25 µM in the assay with Hepatocyte [4] was determined as 15.1%. Further, in the assay with Hepatocyte [3], the inhibition at 200 µM was 35.5%.
On to `C=C(C)[C@@H]1CC[C@]2(C(=O)O[C@@H]3O[C@H](CO)[C@@H](O)[C@H](O)[C@H]3O)CC[C@]3(C)[C@H](CC[C@@H]4[C@@]5(C)C[C@@H](O)[C@H](O)[C@@](C)(CO)[C@@H]5[C@H](O)C[C@]43C)[C@@H]12` [QUADRANOSIDE II], for which the inhibition at 50 µM in the assay with Hepatocyte [1] turned out to be 40.9%. In addition, the inhibition at 100 µM in the assay with Hepatocyte [2] was determined as 46.1%. For the same molecule, in the assay on Hepatocyte [4], the inhibition at 25 µM amounted to 32%. In addition, in the assay on Hepatocyte [3], the inhibition at 200 µM was 83.6%.
As for `C=C(C)[C@@H]1CC[C@]2(C(=O)O[C@@H]3O[C@H](CO)[C@@H](O)[C@H](O)[C@H]3O)CC[C@]3(C)[C@H](CC[C@@H]4[C@@]5(C)C[C@@H](O)[C@H](O)C(C)(C)[C@@H]5[C@H](O)C[C@]43C)[C@@H]12` [QUADRANOSIDE I], the inhibition at 50 µM with Hepatocyte [1] came to 37.6%. In addition, the inhibition at 100 µM in the assay with Hepatocyte [2] stood at 29.7%. Further, in the assay with Hepatocyte [4], the inhibition at 25 µM was 6.3%. For the same molecule, the inhibition at 200 µM with Hepatocyte [3] stood at 71.2%.
The like results for `CC1=C2C3=CC[C@@H]4[C@@]5(C)C[C@@H](O)[C@H](O)[C@@](C)(CO)[C@@H]5[C@H](O)C[C@@]4(C)[C@]3(C)CC[C@@]2(C(=O)O[C@@H]2O[C@H](CO)[C@@H](O)[C@H](O)[C@H]2O)CC[C@H]1C` [QUADRANOSIDE V] were, in that order, 67.5%, 77.7%, 59.3% and 80.1%.
The matching figures for `COc1cc(C2Oc3cc([C@H]4Oc5cc(O)cc(O)c5C(=O)[C@@H]4O)ccc3OC2CO)ccc1O` (some centres undefined) [SILIBININ]: 61.2%, 96.5%, 38.1% and 70.8%.
